Each structure is given as a SMILES string.

Test system in one experiment: not listed separately
As to the kind of experiment: Induction of pig brain alpha-beta-tubulin polymerization.
Conditions: not given
On the set-up: species or system Sus scrofa. Summed up: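 Porcine brain tubulin at 10 µM. Polymerization followed by turbidity at 340 nm until a stable A340 plateau (equilibrium between soluble and polymerized tubulin). EC50 is the concentration inducing 50% of the maximum achievable polymerization. The maximum is the plateau beyond which higher compound concentration gives no further A340 increase.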
One may read the EC50 as the concentration that produces a half-maximal response. With `C/C(=C\c1csc(C)n1)[C@@H]1C[C@@H]2O[C@@H]2CCC[C@H](C)[C@H](O)[C@@H](C)C(=O)C(C)(C)/C=C/C(=O)O1` [3-DEOXY-2,3-DIDEHYDRO-EPO A], the EC50 stood at 4.8 µM.

As to `C/C(=C\c1csc(C)n1)[C@@H]1C[C@@H]2O[C@@H]2CCC[C@H](C)[C@H](O)[C@@H](C)C(=O)C(C)(C)CCC(=O)O1` [3-DEOXY-EPO A], the EC50 amounted to 5.6 µM. The EC50 values of the last two molecules are within 1.5-fold of each other.

In the case of `C/C(=C\c1csc(C)n1)[C@@H]1C[C@@H]2O[C@@H]2CCC[C@H](C)[C@H](O)[C@@H](C)C(=O)C(C)(C)[C@@H](O)CC(=O)O1` [EPOTHILONE A], the EC50 was found to be 4.6 µM.

Test system in a further experiment: not listed separately
As to the kind of experiment: Antiproliferative activity against human PC3M cells after 72 hrs by methylene blue staining. It counts as functional, cell-based. The conditions noted are these: PC-3M. Summed up:
(§1)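 Human cancer cell lines exposed to compound for 72 h. Cells then fixed and total protein quantified by methylene blue staining. IC50 taken as concentration giving 50% growth inhibition.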
As usually defined, the IC50 is the midpoint of a concentration-inhibition curve. A high value points to weaker potency in that assay. Turning to `C/C(=C\c1csc(C)n1)[C@@H]1C[C@@H]2O[C@@H]2CCC[C@H](C)[C@H](O)[C@@H](C)C(=O)C(C)(C)/C=C/C(=O)O1` [3-DEOXY-2,3-DIDEHYDRO-EPO A], half-maximal inhibition (IC50) was put at 0.0248 µM.

As for `C/C(=C\c1csc(C)n1)[C@@H]1C[C@@H]2O[C@@H]2CCC[C@H](C)[C@H](O)[C@@H](C)C(=O)C(C)(C)CCC(=O)O1` [3-DEOXY-EPO A], the IC50 came out at 0.079 µM.

Take `C/C(=C\c1csc(C)n1)[C@@H]1C[C@@H]2O[C@@H]2CCC[C@H](C)[C@H](O)[C@@H](C)C(=O)C(C)(C)[C@@H](O)CC(=O)O1` [EPOTHILONE A]: the IC50 was 0.0064 µM.

The next experiment has as its system HCT-116. As to the kind of experiment: Antiproliferative activity against human HCT116 cells after 72 hrs by methylene blue staining. The format is functional, cell-based. To be noted: HCT-116, 72 h. A digest of the protocol: as §1
Molecule `C/C(=C\c1csc(C)n1)[C@@H]1C[C@@H]2O[C@@H]2CCC[C@H](C)[C@H](O)[C@@H](C)C(=O)C(C)(C)/C=C/C(=O)O1` [3-DEOXY-2,3-DIDEHYDRO-EPO A] gave an IC50 of 0.0162 µM.

`C/C(=C\c1csc(C)n1)[C@@H]1C[C@@H]2O[C@@H]2CCC[C@H](C)[C@H](O)[C@@H](C)C(=O)C(C)(C)CCC(=O)O1` [3-DEOXY-EPO A] showed an IC50 of 0.0844 µM.

For `C/C(=C\c1csc(C)n1)[C@@H]1C[C@@H]2O[C@@H]2CCC[C@H](C)[C@H](O)[C@@H](C)C(=O)C(C)(C)[C@@H](O)CC(=O)O1` [EPOTHILONE A], the IC50 was 0.0028 µM.

The test system of the next experiment is MCF7. As to the kind of experiment: Antiproliferative activity against human MCF7 cells after 72 hrs by methylene blue staining. The conditions noted are these: MCF7, 72 h. It counts as functional, cell-based. Summed up:
as §1
For the molecule `C/C(=C\c1csc(C)n1)[C@@H]1C[C@@H]2O[C@@H]2CCC[C@H](C)[C@H](O)[C@@H](C)C(=O)C(C)(C)/C=C/C(=O)O1` [3-DEOXY-2,3-DIDEHYDRO-EPO A], the 50% inhibitory concentration (IC50) was determined as 0.0087 µM.

Regarding `C/C(=C\c1csc(C)n1)[C@@H]1C[C@@H]2O[C@@H]2CCC[C@H](C)[C@H](O)[C@@H](C)C(=O)C(C)(C)CCC(=O)O1` [3-DEOXY-EPO A], the IC50 turned out to be 0.0584 µM. Against the preceding molecule, the IC50 is about 6.7-fold higher.

The molecule `C/C(=C\c1csc(C)n1)[C@@H]1C[C@@H]2O[C@@H]2CCC[C@H](C)[C@H](O)[C@@H](C)C(=O)C(C)(C)[C@@H](O)CC(=O)O1` [EPOTHILONE A] registered an IC50 of 0.0029 µM.
